In ChEMBL document CHEMBL2046336, “Structure-activity relationships of saponin derivatives: a series of entry inhibitors for highly pathogenic H5N1 influenza virus” (Eur J Med Chem, 2012):
Activity calls are given as the source filed them. The calls are words filed in the database; no cut-off is given here.

Assays:
Format in all cases: cell-based
[1] = Inhibition of Influenza A virus (A/Viet Nam/1203/2004(H5N1)) hemagglutininin-mediated viral entry into human A549 cells after 48 hrs postinfection by luminometric analysis
Summary of the method: (§1)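 A549 cells seeded at 5 × 10⁴ per well; test compounds added 15 min before HIV-luc pseudovirions bearing the H5N1 HA (Qinghai or Viet Nam strain) or VSV-G envelope, then incubated. Pseudovirion supernatants were filtered and used directly for infection.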

[2] = Inhibition of Influenza A virus (A/Bar-headed Goose/Qinghai/59/05(H5N1)) hemagglutininin-mediated viral entry into human A549 cells after 48 hrs postinfection by luminometric analysis; summary of the method: as §1
A549 [3] = test: Inhibition of Vesicular stomatitis virus envelope glycoprotein-mediated viral entry into human A549 cells after 48 hrs postinfection by luminometric analysis; summary of the method: as §1
A549 [4] = test: Cytotoxicity against human A549 cells after 48 hrs; details: a549, 48 h

SMILES	IC50 [1]	IC50 [2]	inhibition (A549 [3])	Activity (A549 [4])
C[C@@H]1CC[C@@]2(OC1)O[C@H]1C[C@H]3[C@@H]4C[C@H](O)[C@H]5C[C@@H](O)CC[C@]5(C)[C@H]4CC[C@]3(C)[C@H]1[C@@H]2C [CHLOROGENIN]	> 50 µM	> 50 µM		
C[C@@H]1CC[C@@]2(OC1)O[C@H]1C[C@H]3[C@@H]4C[C@H](O[C@@H]5O[C@@H](C)[C@H](O)[C@@H](O)[C@H]5O)[C@H]5C[C@@H](O[C@@H]6O[C@H](CO)[C@@H](O[C@@H]7O[C@@H](C)[C@H](O)[C@@H](O)[C@H]7O)[C@H](O)[C@H]6O[C@@H]6O[C@@H](C)[C@H](O)[C@@H](O)[C@H]6O)CC[C@]5(C)[C@H]4CC[C@]3(C)[C@H]1[C@@H]2C	> 50 µM	> 50 µM	inactive	Non-toxic
C[C@@H]1CC[C@@]2(OC1)O[C@H]1C[C@H]3[C@@H]4C[C@H](O)[C@H]5C[C@@H](O[C@@H]6O[C@H](CO)[C@@H](O[C@@H]7O[C@@H](C)[C@H](O)[C@@H](O)[C@H]7O)[C@H](O)[C@H]6O[C@@H]6O[C@@H](C)[C@H](O)[C@@H](O)[C@H]6O)CC[C@]5(C)[C@H]4CC[C@]3(C)[C@H]1[C@@H]2C	7.8 µM	7.2 µM	inactive	Non-toxic
CO[C@@H]1[C@@H](O)[C@@H](O)[C@H](O[C@H]2[C@H](O[C@H]3CC[C@@]4(C)[C@H](C3)[C@@H](O)C[C@@H]3[C@@H]4CC[C@]4(C)[C@@H]5[C@H](C[C@@H]34)O[C@]3(CC[C@@H](C)CO3)[C@H]5C)O[C@H](CO)[C@@H](O[C@@H]3O[C@@H](C)[C@H](OC)[C@@H](O)[C@H]3O)[C@@H]2O)O[C@H]1C	24 µM		inactive	Non-toxic
CO[C@H]1[C@H](O[C@H]2[C@H](O[C@H]3CC[C@@]4(C)[C@H](C3)[C@@H](O)C[C@@H]3[C@@H]4CC[C@]4(C)[C@@H]5[C@H](C[C@@H]34)O[C@]3(CC[C@@H](C)CO3)[C@H]5C)O[C@H](CO)[C@@H](O[C@@H]3O[C@@H](C)[C@H](O)[C@@H](O)[C@H]3OC)[C@@H]2O)O[C@@H](C)[C@H](O)[C@H]1O	15 µM	31 µM	inactive	Non-toxic
COC[C@H]1O[C@@H](O[C@H]2CC[C@@]3(C)[C@H](C2)[C@@H](O)C[C@@H]2[C@@H]3CC[C@]3(C)[C@@H]4[C@H](C[C@@H]23)O[C@]2(CC[C@@H](C)CO2)[C@H]4C)[C@H](O[C@@H]2O[C@@H](C)[C@H](O)[C@@H](O)[C@H]2O)[C@@H](O)[C@@H]1O[C@@H]1O[C@@H](C)[C@H](O)[C@@H](O)[C@H]1O	9 µM	12 µM	inactive	Non-toxic
C[C@@H]1CC[C@@]2(OC1)O[C@H]1C[C@H]3[C@@H]4C[C@@H](O)[C@H]5C[C@@H](O[C@@H]6O[C@H](CO)[C@@H](O[C@@H]7O[C@@H](C)[C@H](O)[C@@H](O)[C@H]7O)[C@H](O)[C@H]6O[C@@H]6O[C@@H](C)[C@H](O)[C@@H](O)[C@H]6O)CC[C@]5(C)[C@H]4CC[C@]3(C)[C@H]1[C@@H]2C	11 µM	18 µM	inactive	Non-toxic
CCS[C@@H]1O[C@H](CO)[C@@H](O[C@@H]2O[C@@H](C)[C@H](O)[C@@H](O)[C@H]2O)[C@H](O)[C@H]1O[C@@H]1O[C@@H](C)[C@H](O)[C@@H](O)[C@H]1O	> 50 µM	> 50 µM	inactive	Non-toxic
C[C@@H]1CC[C@@]2(OC1)O[C@H]1C[C@H]3[C@@H]4C[C@H](O)[C@H]5C[C@@H](O[C@@H]6O[C@H](CO)[C@@H](O[C@@H]7OC[C@H](O)[C@H](O)[C@H]7O)[C@H](O)[C@H]6O[C@@H]6OC[C@H](O)[C@H](O)[C@H]6O)CC[C@]5(C)[C@H]4CC[C@]3(C)[C@H]1[C@@H]2C	> 50 µM	> 50 µM	inactive	Non-toxic
CO[C@@H]1[C@@H](O[C@@H]2O[C@@H](C)[C@H](O)[C@@H](O)[C@H]2O)[C@H](O[C@H]2CC[C@@]3(C)[C@H](C2)[C@@H](O)C[C@@H]2[C@@H]3CC[C@]3(C)[C@@H]4[C@H](C[C@@H]23)O[C@]2(CC[C@@H](C)CO2)[C@H]4C)O[C@H](CO)[C@H]1O[C@@H]1O[C@@H](C)[C@H](O)[C@@H](O)[C@H]1O	13 µM	25 µM	inactive	Non-toxic
COC(=O)[C@]12CC[C@@H](C)[C@H](C)[C@H]1C1=CC[C@@H]3[C@@]4(C)CC[C@H](O[C@@H]5O[C@H](CO)[C@@H](O[C@@H]6O[C@@H](C)[C@H](O)[C@@H](O)[C@H]6O)[C@H](O)[C@H]5O[C@@H]5O[C@@H](C)[C@H](O)[C@@H](O)[C@H]5O)C(C)(C)[C@@H]4CC[C@@]3(C)[C@]1(C)CC2	8.5 µM	6 µM	inactive	Non-toxic
C[C@@H]1CC[C@@]2(OC1)O[C@H]1C[C@H]3[C@@H]4CC(=O)[C@H]5C[C@@H](O[C@@H]6O[C@H](CO)[C@@H](O[C@@H]7O[C@@H](C)[C@H](O)[C@@H](O)[C@H]7O)[C@H](O)[C@H]6O[C@@H]6O[C@@H](C)[C@H](O)[C@@H](O)[C@H]6O)CC[C@]5(C)[C@H]4CC[C@]3(C)[C@H]1[C@@H]2C	12 µM	20 µM	inactive	Non-toxic
CO[C@@H]1[C@@H](O)[C@H](C)O[C@@H](O[C@H]2[C@H](O[C@H]3CC[C@@]4(C)[C@H](C3)[C@@H](O)C[C@@H]3[C@@H]4CC[C@]4(C)[C@@H]5[C@H](C[C@@H]34)O[C@]3(CC[C@@H](C)CO3)[C@H]5C)O[C@H](CO)[C@@H](O[C@@H]3O[C@@H](C)[C@H](O)[C@@H](OC)[C@H]3O)[C@@H]2O)[C@@H]1O	16 µM	28 µM	inactive	Non-toxic
C[C@@H]1O[C@@H](O[C@H]2[C@H](O)[C@@H](O[C@@H]3O[C@@H](C)[C@H](O)[C@@H](O)[C@H]3O)C(O)O[C@@H]2CO)[C@H](O)[C@H](O)[C@H]1O (some centres not stated) [CHACOTRIOSE]	> 50 µM	> 50 µM	inactive	Non-toxic
CC(=O)O[C@H]1C[C@@H]2[C@H](CC[C@]3(C)[C@@H]4[C@H](C[C@@H]23)O[C@]2(CC[C@@H](C)CO2)[C@H]4C)[C@@]2(C)CC[C@H](O[C@@H]3O[C@H](CO)[C@@H](O[C@@H]4O[C@@H](C)[C@H](O)[C@@H](O)[C@H]4O)[C@H](O)[C@H]3O[C@@H]3O[C@@H](C)[C@H](O)[C@@H](O)[C@H]3O)C[C@H]12	9.3 µM	7.6 µM	inactive	Non-toxic
